Assay outcomes (PubChem)
KCNQ1 pot: potentiates or activates the human KCNQ1 potassium channel; CHO-K1 KCNQ1, thallium flux FluxOR fluorescence; stronger effect = higher value; B-score at 10 µM; 0.35% of 310,000 active; AID 2648;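 active = fluorescence ratio B-score, a plate-corrected score, at least three library SD, with initial intensity B-score within 5 SD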
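assay system = CHO-K1 cells stably expressing KCNQ1 | medium = assay buffer, equal DMSO in all wells | timing = 37 °C overnight plating, 90-min dark dye load, 20-min compound pretreatment | measured by = kinetic FluxOR thallium fluorescence, 10-s 1-Hz baseline, 110-s post-stimulus read | measure = fluorescence change relative to baseline, converted to B score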
hERG protect: hERG (human) protection from proarrhythmic block; AID 1511; Q12809; CHO-hERG, FluxOR thallium flux, dofetilide IC70 present; activation (rescue from dofetilide block), less the hit threshold, % at 10 µM; 0.51% of 310,000 active;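 active = activation above the mean of controls blocked by dofetilide plus 5 SD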;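 also: thallium influx through hERG after potassium depolarization seen as dye fluorescence rise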
KCC2 mod: modulators of human KCC2 chloride dependent transport. Q9H2X9. KCC2 cells, thallium flux FluoZin-2 fluorescence. B-score of Tl+ flux slope (higher = more flux/activation; lower = inhibition) at 10 µM. 2.2% of 190,000 active. AID 1456;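 active = thallium flux slope and its plate-corrected score both differing from the plate sample mean at a set confidence after two filtering rounds, in either direction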;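 also: slope of fluorescence scaled to starting intensity during 10 to 20 s after thallium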
Target sequence (Q9H2X9 whole entry, looked up): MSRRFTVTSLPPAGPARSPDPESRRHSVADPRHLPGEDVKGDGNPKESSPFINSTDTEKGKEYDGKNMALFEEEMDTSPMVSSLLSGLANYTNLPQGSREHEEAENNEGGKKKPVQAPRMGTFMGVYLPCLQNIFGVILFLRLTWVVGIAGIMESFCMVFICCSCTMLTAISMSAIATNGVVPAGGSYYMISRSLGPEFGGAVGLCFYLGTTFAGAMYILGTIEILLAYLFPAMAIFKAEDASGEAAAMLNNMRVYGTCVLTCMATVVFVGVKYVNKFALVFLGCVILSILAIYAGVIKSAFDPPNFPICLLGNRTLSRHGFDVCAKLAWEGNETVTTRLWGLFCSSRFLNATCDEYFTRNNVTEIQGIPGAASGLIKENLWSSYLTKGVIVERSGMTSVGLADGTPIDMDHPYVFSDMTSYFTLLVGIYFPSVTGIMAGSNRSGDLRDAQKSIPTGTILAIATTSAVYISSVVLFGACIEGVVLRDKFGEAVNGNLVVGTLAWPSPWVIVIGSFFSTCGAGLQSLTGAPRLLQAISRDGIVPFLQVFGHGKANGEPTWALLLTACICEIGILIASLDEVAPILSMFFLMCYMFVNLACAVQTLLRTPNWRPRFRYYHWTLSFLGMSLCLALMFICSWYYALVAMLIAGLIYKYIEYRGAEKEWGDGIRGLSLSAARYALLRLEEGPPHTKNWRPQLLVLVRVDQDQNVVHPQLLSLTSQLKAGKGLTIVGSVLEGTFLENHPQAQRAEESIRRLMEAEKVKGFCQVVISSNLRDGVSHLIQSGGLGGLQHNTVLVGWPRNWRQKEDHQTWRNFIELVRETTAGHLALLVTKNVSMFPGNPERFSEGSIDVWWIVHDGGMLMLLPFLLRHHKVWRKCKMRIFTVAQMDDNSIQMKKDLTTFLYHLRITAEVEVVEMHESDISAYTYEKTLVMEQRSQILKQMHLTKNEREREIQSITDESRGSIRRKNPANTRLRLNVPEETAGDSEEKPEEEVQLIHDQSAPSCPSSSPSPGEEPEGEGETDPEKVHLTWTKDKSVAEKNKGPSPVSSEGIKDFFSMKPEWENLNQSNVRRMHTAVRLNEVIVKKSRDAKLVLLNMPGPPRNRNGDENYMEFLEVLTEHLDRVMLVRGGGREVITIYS
KCNK3 inh: human KCNK3 channel inhibition, primary screen. B-score at 10 µM. AID 602410. 0.84% of 340,000 active. O14649. CHO-KCNK3 thallium flux, FluxOR fluorescence; stronger effect = lower value;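 active = B-score under library mean minus 4 SD, starting fluorescence ratio at most library mean plus 5 SD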;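 also: more negative B-score means stronger inhibition of thallium flux through KCNK3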
KCNK9 inh: blocks the human KCNK9 two-pore domain potassium channel. Q9NPC2. B-score at 10 µM. AID 488922. 1.2% of 310,000 active. HEK293 KCNK9, FluxOR thallium flux fluorescence; stronger effect = lower value;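 active = ratio B-score over 3 SD below the library mean, with starting fluorescence within 5 SD of its mean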;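 also: negative B-score means less thallium flux so channel inhibition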
KCNQ1 block: inhibitors of human KCNQ1 potassium channel; CHO-K1 KCNQ1, FluxOR thallium flux fluorescence; stronger effect = higher value; B-score at 10 µM; 1.3% of 310,000 active;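 active = compounds whose thallium flux B-score, printed positive for inhibition, exceeds three library SD while starting fluorescence stays within three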;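 also: channel opened by potassium depolarization with thallium stimulus after 20 min compound exposure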
KCNK9 inh conf: confirmation of human KCNK9 potassium channel inhibitors; shares compounds with KCNK9 inh; HEK293 KCNK9 cells, FluxOR thallium flux fluorescence; inhibition, % at 10 µM; 43% of 4,900 active;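 active = thallium signal inhibited by more than 5 SD of the compound-free buffer control wells, on both duplicate plates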;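 also: 0% = assay buffer control wells without compound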
Kir21 sel: tests whether KCNK9 modulators also affect mouse Kir2.1. shares compounds with KCNK9 inh. Kir2.1 cells, FluxOR thallium flux fluorescence. inhibition, % at 10 µM. 4% of 4,900 active;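 active = thallium signal drop more than 5 SD beyond the mean of the no-compound control wells, seen in both duplicate plates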;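 also: signal is fluorescence rise after thallium addition divided by baseline fluorescence; plate controls were assay buffer only for no effect and full block by chlorpromazine control for full effect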
HEK293 Tl ctr: second check of KCNK9 modulator effects in non-induced HEK293 cells. 40% of 4,900 active. FluxOR thallium flux. shares compounds with KCNK9 inh. inhibition, % at 10 µM;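 active = thallium signal drop beyond 5 SD of the untreated control mean, on both duplicate plates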;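 also: plate controls were buffer only IC0 wells for no effect and SID17386958 at its maximal inhibitory level for full effect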
* hit, by the source's call; i = inactive; . = not tested or not shown. The list is not random: actives were taken first. Their share in the collection is about 4.1%.

SMILES	KCNQ1 pot	hERG protect	KCC2 mod	KCNK3 inh	KCNK9 inh	KCNQ1 block	KCNK9 inh conf	Kir21 sel	HEK293 Tl ctr
Cc1ccc(S(=O)(=O)C(C#N)c2nc3ccccc3nc2N2CCC(C)CC2)cc1 (stereo not drawn)	i	-14.2	-2.79	i	i	i	.	.	.
CN(CC1CCN(CCc2cccc(C(F)(F)F)c2)CC1)C(=O)c1ccc(F)cc1	i	-2.3	.	i	i	i	i	i	i
COc1ccc2occ(C(=O)c3ccc(N)cc3)c2c1	i	-10.7	.	i	i	i	.	.	.
COc1cccc(OCCNc2cc(N3CCOCC3)ccc2[N+](=O)[O-])c1	i	-5.5	-0.266	i	i	i	.	.	.
O=C(NCc1ccc(Cl)cc1)C(=O)NCC1OCCCN1S(=O)(=O)c1cccs1 (stereo not drawn)	i	-4.0	.	i	i	i	.	.	.
CCOC(=O)c1c(NS(=O)(=O)c2ccc(Br)cc2)sc2c1CCC2	56*	61.6*	118*	i	i	i	i	i	i
COc1ccccc1C/C(N)=N/OC(=O)COc1ccc2ccccc2c1	i	-5.4	.	i	i	i	i	i	i
CCC(Oc1ccccc1OC)C(=O)Nc1ccc2c(c1)n(C)c(=O)n2C (stereo not drawn)	i	-6.8	.	i	i	i	.	.	.
Cc1cccc(Nc2nc(-c3ccc4c(c3)OCCO4)cs2)c1	i	-5.7	-0.343	i	i	i	i	i	i
CN(C)c1ccc(C(=O)c2ccc(N(C)C)c3ccccc23)cc1	i	-4.0	-0.229	i	i	i	i	i	i
Cc1cc(C)c2oc(=O)cc(CN3CCN(Cc4ccccc4)CC3)c2c1	i	-11.8	.	i	i	i	.	.	.
O=C(C(c1ccccc1)c1ccccc1)N1CCCc2ccccc21	i	-11.2	0.0342	i	-11*	i	43.5%*	i	42.5%*
N/C(=N\OC(=O)c1cccc(Cn2cc(C(F)(F)F)ccc2=O)c1)c1ccc(Cl)cc1	i	-9.6	-0.284	i	-11.9*	i	45.5%*	i	i
CN(C)c1ccc(C=NNc2nc3c([nH]2)c(=O)n(C)c(=O)n3C)cc1	.	.	.	i	.	.	.	.	.
COc1ccccc1OCC(=O)NCCSCc1ccc(Cl)cc1	i	-14.5	-1.82	i	i	i	i	i	i
O=C(Cn1c(=O)c2c(ncn2C2CCCC2)n(Cc2ccccc2)c1=O)N1CCc2ccccc21	i	-10.1	0.0212	i	i	i	i	i	i
CCOc1ccc(NC(=O)CSc2nc3nc(C)cc(C)n3n2)cc1	i	-7.7	.	i	i	i	.	.	.
CCOC(=O)c1cc(C#N)c(SC)nc1-c1ccccc1	i	-6.4	.	i	i	i	.	.	.
COC(=O)c1ccc(/C=N/N2CCN(Cc3ccc(C)cc3C)CC2)cc1	i	-12.5	0.937	i	i	i	i	i	i
O=C1[C@H]2CCC=C[C@H]2[C@H](c2cccc(Br)c2)N1Cc1ccccc1	.	.	.	i	.	.	.	.	.
COc1ccc(/C=C2\SC(=O)N(CC(=O)Nc3ccccc3O)C2=O)cc1OC	i	-9.2	.	i	i	i	.	.	.
O=C(COC(=O)C1CCN(c2ccc(C(F)(F)F)cn2)CC1)c1ccccc1	i	-6.7	.	i	i	i	i	i	i
COc1cccc(/C(C#N)=C/c2c(-c3ccc(Cl)cc3)nc3c(C)cccn23)c1	i	-5.9	-0.123	i	-8.91*	8*	58.0%*	i	38.0%*
O=C1c2ccccc2C(=O)N1CC#CCN1CCN(C(c2ccccc2)c2ccccc2)CC1	i	-11.8	0.00709	i	i	i	i	i	i
COc1ccccc1NC(=O)Nc1nc(CC(=O)Nc2ccc(OC)c(OC)c2)cs1	i	-12.3	.	i	i	i	.	.	.
SMILES	KCNQ1 pot	hERG protect	KCC2 mod	KCNK3 inh	KCNK9 inh	KCNQ1 block	KCNK9 inh conf	Kir21 sel	HEK293 Tl ctr
Cc1cccc(CSc2nc(N)c(C#N)c(-c3cccs3)c2C#N)c1	i	-6.8	-1.62	i	-8.54*	i	47.5%*	i	46.5%*
CC(CCc1ccccc1)NC(=O)c1nnc(Cc2ccc(Cl)cc2)o1 (stereo not drawn)	i	-9.3	0.0165	i	i	i	.	.	.
Cc1ccc(C)c(Cn2nc3c4ccccc4n(Cc4ccccc4)cc-3c2=O)c1	i	2.2	.	i	i	i	.	.	.
CSc1nnc(-c2cc3ccccc3cc2O)n1C	i	-1.5	.	i	i	i	.	.	.
CCOc1ccccc1NC(=O)c1cccc(NC(=O)C2CCCC2)c1	i	-16.8	.	i	-12.6*	i	58.0%*	i	i
CCn1c(SC/C=C/c2ccccc2)nnc1-c1cccs1	i	-21.0	.	i	i	i	.	.	.
Cc1ccc(-c2nnc(CSc3nc(C(C)C)nc4sc(C)c(C)c34)o2)cc1	i	-12.3	9.06*	i	i	i	i	i	i
N#Cc1nc(Cc2ccccc2)oc1N1CCC(Cc2ccccc2)CC1	i	-7.2	-1.87	i	i	i	i	i	i
CC(C)=CCC12Oc3cc(O)ccc3C1(O)Oc1cc3c(c(O)c1C2=O)C=CC(C)(C)O3 (stereo not drawn)	i	-5.9	.	.	-8.26*	i	i	i	24.5%*
O=C(c1cccs1)N(Cc1ccco1)c1nc(-c2ccc(F)cc2)cs1	i	-6.0	0.0488	-14.2*	-14.4*	6*	63.5%*	i	48.5%*
Cc1ccc(Cl)cc1N1CCN(C(=O)c2ccc(CN3CCOCC3)cc2)CC1	i	-2.9	-0.992	i	i	i	.	.	.
O=C(c1ccc(C(F)(F)F)cc1)C1CCCN(Cc2cccn2-c2ncccn2)C1 (stereo not drawn)	i	-16.5	1.21	i	i	i	i	i	i
Cc1cccc(NC(=S)N(Cc2ccc(Br)cc2)Cc2ccc(C(=O)O)cc2)c1	i	-21.3	-1.45	i	i	i	.	.	.
